# Measured values taken from ChEMBL document CHEMBL3588757, “Structure-based design, synthesis and biological testing of piperazine-linked bis-epipodophyllotoxin etoposide analogs” (Bioorg Med Chem, 2015).
# Assays:
# Type in all cases: functional
# [1] = test system: OVCAR-8; experiment: Cytotoxicity against human OVCAR8 cells assessed as cell growth at 50 uM by SRB assay; settings: read-out: Activity
# [2] = test system: MDA-MB-435; experiment: Cytotoxicity against human MDA-MB-435 cells assessed as cell growth at 5 uM by SRB assay; settings: read-out: Activity
# [3] = test system: A498; experiment: Cytotoxicity against human A498 cells assessed as cell growth at 0.5 uM by SRB assay; settings: read-out: Activity
# [4] = test system: U-251; experiment: Cytotoxicity against human U251 cells by SRB assay
# How it was run: (§1)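 NCI-60 panel screen; 5-dose testing giving GI50 per cell line, plus a single 10 µM one-dose test. Method details not given beyond the NCI screen.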
# [5] = test system: HCT-15; experiment: Cytotoxicity against human HCT15 cells assessed as cell growth at 50 uM by SRB assay; settings: read-out: Activity
# How it was run: (§2)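 Measured in the NCI-60 human tumour cell line panel using five-dose testing. Growth was recorded at each dose for each cell line, and a GI50 was derived for each line.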
# [6] = test system: SK-MEL-28; experiment: Cytotoxicity against human SK-MEL-28 cells by SRB assay; how it was run: as §1
# [7] = test system: OVCAR-3; experiment: Cytotoxicity against human OVCAR3 cells by SRB assay; how it was run: as §1
# [8] = test system: M14; experiment: Cytotoxicity against human M14 cells assessed as cell growth at 5 uM by SRB assay; settings: read-out: Activity
# [9] = test system: LOX IMVI; experiment: Cytotoxicity against human LOXIMVI cells assessed as cell growth at 0.005 uM by SRB assay; settings: read-out: Activity
# [10] = test system: UO-31; experiment: Cytotoxicity against human UO31 cells assessed as cell growth at 0.05 uM by SRB assay; settings: read-out: Activity
# [11] = test system: CCRF-CEM; experiment: Cytotoxicity against human CCRF-CEM cells assessed as cell growth at 0.05 uM by SRB assay; settings: read-out: Activity
# [12] = test system: NCI-H522; experiment: Cytotoxicity against human NCI-H522 cells assessed as cell growth at 0.5 uM by SRB assay; settings: read-out: Activity
# [13] = test system: SK-MEL-28; experiment: Cytotoxicity against human SK-MEL-28 cells assessed as cell growth at 5 uM by SRB assay; settings: read-out: Activity
# [14] = test system: NCI-H23; experiment: Cytotoxicity against human NCI-H23 cells assessed as cell growth at 0.05 uM by SRB assay; settings: read-out: Activity
# [15] = test system: A498; experiment: Cytotoxicity against human A498 cells assessed as cell growth at 0.005 uM by SRB assay; settings: read-out: Activity
# [16] = test system: U-251; experiment: Cytotoxicity against human U251 cells assessed as cell growth at 0.5 uM by SRB assay; settings: read-out: Activity
# [17] = test system: OVCAR-8; experiment: Cytotoxicity against human OVCAR8 cells assessed as cell growth at 5 uM by SRB assay; settings: read-out: Activity
# [18] = test system: OVCAR-4; experiment: Cytotoxicity against human OVCAR4 cells assessed as cell growth at 0.05 uM by SRB assay; settings: read-out: Activity
# [19] = test system: KM12; experiment: Cytotoxicity against human KM12 cells assessed as cell growth at 0.05 uM by SRB assay; settings: read-out: Activity
# [20] = test system: BT-549; experiment: Cytotoxicity against human BT549 cells assessed as cell growth at 0.005 uM by SRB assay; settings: read-out: Activity
# [21] = test system: COLO 205; experiment: Cytotoxicity against human COLO205 cells by SRB assay
# [22] = test system: IGROV-1; experiment: Cytotoxicity against human IGROV1 cells by SRB assay; how it was run: as §1
# [23] = test system: SF-295; experiment: Cytotoxicity against human SF295 cells assessed as cell growth at 0.05 uM by SRB assay; settings: read-out: Activity
# [24] = test system: MDA-MB-468; experiment: Cytotoxicity against human MDA-MB-468 cells assessed as cell growth at 5 uM by SRB assay; settings: read-out: Activity
# [25] = test system: A549; experiment: Cytotoxicity against human A549/ATCC cells assessed as cell growth at 0.5 uM by SRB assay; settings: read-out: Activity
# [26] = test system: SK-MEL-2; experiment: Cytotoxicity against human SK-MEL-2 cells by SRB assay; how it was run: as §1
# [27] = test system: NCI-H460; experiment: Cytotoxicity against human NCI-H460 cells assessed as cell growth at 0.05 uM by SRB assay; settings: read-out: Activity
# [28] = test system: UACC-62; experiment: Cytotoxicity against human UACC62 cells assessed as cell growth at 0.5 uM by SRB assay; settings: read-out: Activity
# [29] = test system: MDA-MB-435; experiment: Cytotoxicity against human MDA-MB-435 cells assessed as cell growth at 0.5 uM by SRB assay; settings: read-out: Activity
# [30] = test system: SF-539; experiment: Cytotoxicity against human SF539 cells assessed as cell growth at 5 uM by SRB assay; settings: read-out: Activity
# [31] = test system: UACC-62; experiment: Cytotoxicity against human UACC62 cells assessed as cell growth at 50 uM by SRB assay; settings: read-out: Activity
# [32] = test system: MDA-MB-435; experiment: Cytotoxicity against human MDA-MB-435 cells by SRB assay; how it was run: as §1
# [33] = test system: ACHN; experiment: Cytotoxicity against human ACHN cells assessed as cell growth at 50 uM by SRB assay; settings: read-out: Activity
# [34] = test system: OVCAR-3; experiment: Cytotoxicity against human OVCAR3 cells assessed as cell growth at 50 uM by SRB assay; settings: read-out: Activity
# [35] = test system: MOLT-4; experiment: Cytotoxicity against human MOLT4 cells assessed as cell growth at 50 uM by SRB assay; settings: read-out: Activity
# [36] = test system: HL-60(TB); experiment: Cytotoxicity against human HL-60(TB) cells by SRB assay; how it was run: as §2
# [37] = test system: HL-60(TB); experiment: Cytotoxicity against human HL-60(TB) cells assessed as cell growth at 50 uM by SRB assay; settings: read-out: Activity; how it was run: as §2
# [38] = test system: RXF 393; experiment: Cytotoxicity against human RXF393 cells assessed as cell growth at 0.5 uM by SRB assay; settings: read-out: Activity
# [39] = test system: SF-268; experiment: Cytotoxicity against human SF268 cells assessed as cell growth at 5 uM by SRB assay; settings: read-out: Activity
# [40] = test system: MCF7; experiment: Cytotoxicity against human MCF7 cells assessed as cell growth at 0.05 uM by SRB assay; settings: read-out: Activity
# [41] = test system: NCI-H226; experiment: Cytotoxicity against human NCI-H226 cells assessed as cell growth at 0.005 uM by SRB assay; settings: read-out: Activity
# [42] = read-out: LC50 (the source's name)
# [43] = read-out: pLC50 (the source's name) (converted)
smiles,measurement,setting,value
COc1cc([C@@H]2c3cc4c(cc3[C@@H](NC(=O)CN3CCN(CCCCCCN5CCN(CC(=O)N[C@@H]6c7cc8c(cc7[C@@H](c7cc(OC)c(O)c(OC)c7)[C@H]7C(=O)OC[C@@H]76)OCO8)CC5)CC3)[C@H]3COC(=O)[C@H]23)OCO4)cc(OC)c1O,growth at 50 µM,[1],43%
same,growth at 5 µM,[2],57%
same,growth at 0.5 µM,[3],78%
same,GI50,[4]; read-out: GI50,1560 nM
same,CC50,[4]; [42],> 50 µM
same,TGI,[4]; read-out: TGI,25.1 µM
same,GI50,[4]; read-out: pGI50 (converted),1550 nM
same,CC50,[4]; [43],> 50.1 µM
same,TGI,[4]; read-out: pTGI (converted),25.1 µM
same,growth at 50 µM,[5],60%
same,GI50,[6]; read-out: GI50,6.52 µM
same,CC50,[6]; [42],> 50 µM
same,TGI,[6]; read-out: TGI,> 50 µM
same,GI50,[6]; read-out: pGI50 (converted),6.46 µM
same,CC50,[6]; [43],> 50.1 µM
same,TGI,[6]; read-out: pTGI (converted),> 50.1 µM
same,GI50,[7]; read-out: GI50,8.92 µM
same,CC50,[7]; [42],> 50 µM
same,TGI,[7]; read-out: TGI,> 50 µM
same,GI50,[7]; read-out: pGI50 (converted),8.91 µM
same,CC50,[7]; [43],> 50.1 µM
same,TGI,[7]; read-out: pTGI (converted),> 50.1 µM
same,growth at 5 µM,[8],35%
same,growth at 0.005 µM,[9],98%
same,growth at 0.05 µM,[10],97%
same,growth at 0.05 µM,[11],95%
same,growth at 0.5 µM,[12],75%
same,growth at 5 µM,[13],56%
same,growth at 0.05 µM,[14],102%
same,growth at 0.005 µM,[15],82%
same,growth at 0.5 µM,[16],76%
same,growth at 5 µM,[17],92%
same,growth at 0.05 µM,[18],89%
same,growth at 0.05 µM,[19],103%
same,growth at 0.005 µM,[20],86%
same,GI50,[21]; read-out: GI50,5.79 µM
same,CC50,[21]; [42],> 50 µM
same,TGI,[21]; read-out: TGI,44.7 µM
same,GI50,[21]; read-out: pGI50 (converted),5.75 µM
same,CC50,[21]; [43],> 50.1 µM
same,TGI,[21]; read-out: pTGI (converted),44.7 µM
same,GI50,[22]; read-out: GI50,40 µM
same,CC50,[22]; [42],> 50 µM
same,TGI,[22]; read-out: TGI,> 50 µM
same,GI50,[22]; read-out: pGI50 (converted),39.8 µM
same,CC50,[22]; [43],> 50.1 µM
same,TGI,[22]; read-out: pTGI (converted),> 50.1 µM
same,growth at 0.05 µM,[23],93%
same,growth at 5 µM,[24],22%
same,growth at 0.5 µM,[25],56%
same,GI50,[26]; read-out: GI50,11.3 µM
same,CC50,[26]; [42],> 50 µM
same,TGI,[26]; read-out: TGI,35.5 µM
same,GI50,[26]; read-out: pGI50 (converted),11.2 µM
same,CC50,[26]; [43],> 50.1 µM
same,TGI,[26]; read-out: pTGI (converted),35.5 µM
same,growth at 0.05 µM,[27],89%
same,growth at 0.5 µM,[28],70%
same,growth at 0.5 µM,[29],84%
same,growth at 5 µM,[30],12%
same,growth at 50 µM,[31],-5%
same,GI50,[32]; read-out: GI50,7.52 µM
same,CC50,[32]; [42],> 50 µM
same,TGI,[32]; read-out: TGI,> 50 µM
same,GI50,[32]; read-out: pGI50 (converted),7.59 µM
same,CC50,[32]; [43],> 50.1 µM
same,TGI,[32]; read-out: pTGI (converted),> 50.1 µM
same,growth at 50 µM,[33],37%
same,growth at 50 µM,[34],11%
same,growth at 50 µM,[35],5%
same,GI50,[36]; read-out: GI50,772 nM
same,CC50,[36]; [42],> 50 µM
same,TGI,[36]; read-out: TGI,33.8 µM
same,GI50,[36]; read-out: pGI50 (converted),776 nM
same,CC50,[36]; [43],> 50.1 µM
same,TGI,[36]; read-out: pTGI (converted),33.9 µM
same,growth at 50 µM,[37],-1%
same,growth at 0.5 µM,[38],91%
same,growth at 5 µM,[39],20%
same,growth at 0.05 µM,[40],77%
same,growth at 0.005 µM,[41],92%
